Data set [1] relates to P388. Put plainly: Antitumor activity against mouse P388 cells allografted in mouse at 6.25 mg/kg, ip. The data set is classed as functional. Conditions: route intraperitoneal. The method in brief:
(§1)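 P-388 lymphocytic leukemia in mice, run by NCI Division of Cancer Treatment standard protocol. Drug given intraperitoneally once daily on days 1-9, dose in mg/kg, with H2O, H2O + Tween 80 or saline as vehicle. Read-out is T/C = treated/control mean or median survival time × 100, and ≥125% counts as significant. Active results were repeated in at least one more experiment.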

Data set [2] has as its system P388. Put plainly: Antitumor activity against mouse P388 cells allografted in mouse at 3.13 mg/kg, ip. The data set is classed as functional. To be noted: route intraperitoneal. Put shortly:
as §1

Data set [3] has as its system P388. Description: Antitumor activity against mouse P388 cells allografted in mouse at 12.5 mg/kg, ip. The data set is classed as functional. To be noted: route intraperitoneal. The method in brief:
as §1

Data set [4] relates to P388. Description: Antitumor activity against mouse P388 cells allografted in mouse at 18.8 mg/kg, ip. The data set is classed as functional. To be noted: route intraperitoneal. Put shortly: as §1
Data set [5] relates to P388. Put plainly: Antitumor activity against mouse P388 cells allografted in mouse at 9 mg/kg, ip. The data set is classed as functional. To be noted: route intraperitoneal. Put shortly: as §1
For data set [6], the system named is P388. Put plainly: Antitumor activity against mouse P388 cells allografted in mouse at 100 mg/kg, ip. Conditions: route intraperitoneal. The data set is classed as functional. Put shortly:
as §1

Data set [7] concerns P388. Description: Antitumor activity against mouse P388 cells allografted in mouse at 25 mg/kg, ip. To be noted: route intraperitoneal. The data set is classed as functional. Put shortly: as §1
In data set [8] the test system is P388. Put plainly: Antitumor activity against mouse P388 cells allografted in mouse at 6 mg/kg, ip. The data set is classed as functional. Conditions: route intraperitoneal. The method in brief: as §1
Data set [9] relates to P388. Put plainly: Antitumor activity against mouse P388 cells allografted in mouse at 50 mg/kg, ip. The data set is classed as functional. Conditions: route intraperitoneal. Put shortly: as §1
Another data set deals with Mus musculus. Put plainly: Toxicity in mouse P388 cells allografted mouse at 25 mg/kg, ip. Further details: dose 25 mg/kg, route intraperitoneal. The data set is classed as organism-based. To be noted: in vivo.

As a reminder, the T/C is the ratio of treated to control.

SMILES strings stand for the structures.

For the molecule `[Br-].c1ccc([P+](CCN2Cc3ccccc3C2)(c2ccccc2)c2ccccc2)cc1`, the T/C in the data set on P388 [1] is given as 114%; in the data set on P388 [2] (dose 6.25 mg/kg, in the assay text read “at 6.25 mg/kg” for “at 3.13 mg/kg”), 114%.

`BrCC[P+](c1ccccc1)(c1ccccc1)c1ccccc1.[Br-]`: in the data set with P388 [2] (dose 3.13 mg/kg), the T/C worked out at 127%.

In the case of `O=C1c2ccccc2C(=O)N1CC[P+](c1ccccc1)(c1ccccc1)c1ccccc1.[Br-]`, the T/C in the data set on P388 [3] was found to be 160%.

For the molecule `O.O=C1c2ccccc2C(=O)N1C[P+](c1ccccc1)(c1ccccc1)c1ccccc1.[Br-]`, in the data set with P388 [4], the T/C is reported as 136%.

In turn, `O.O=C1c2ccccc2C(=O)N1CCC[P+](c1ccccc1)(c1ccccc1)c1ccccc1.[Br-]` displayed a T/C in the data set with P388 [3] of 151%.

On to `O=C1c2ccccc2C(=O)N1CCCC[P+](c1ccccc1)(c1ccccc1)c1ccccc1.[Br-]`, for which the T/C with P388 [5] came out at 121%.

In turn, `CCCC[P+](CCCC)(CCCC)CCN1C(=O)c2ccccc2C1=O.O.[Br-]` yielded a T/C in the data set with P388 [6] of 116%.

The molecule `N#CCC[P+](CCC#N)(CCC#N)CCN1C(=O)c2ccccc2C1=O.O.[Br-]` came in with a T/C with P388 [7] of 117%.

For the molecule `O=C1c2ccccc2C(=O)N1CC[P+](Cc1ccccc1)(Cc1ccccc1)Cc1ccccc1.[Br-]`, in the data set on P388 [7], the T/C amounted to 112%.

`O=C1c2ccccc2C(=O)N1CC[P+](C1CCCCC1)(C1CCCCC1)C1CCCCC1.[Br-]` showed a T/C with P388 [7] of 118%.

In the case of `COc1ccc([P+](CCN2C(=O)c3ccccc3C2=O)(c2ccc(OC)cc2)c2ccc(OC)cc2)cc1.O.[Br-]`, the T/C in the data set on P388 [8] is 134%.

Regarding `Cc1ccc([P+](CCN2C(=O)c3ccccc3C2=O)(c2ccc(C)cc2)c2ccc(C)cc2)cc1.O.[Br-]`, the T/C with P388 [1] is 134%.

For the molecule `O.O=C1c2ccccc2C(=O)N1CC[P+](c1ccc(Cl)cc1)(c1ccc(Cl)cc1)c1ccc(Cl)cc1.[Br-]`, the T/C with P388 [1] was 110%.

The molecule `O.O=C1c2cccc([N+](=O)[O-])c2C(=O)N1CC[P+](c1ccccc1)(c1ccccc1)c1ccccc1.[Br-]` gave a T/C with P388 [9] of 109%.

The molecule `Cc1cccc2c1C(=O)N(CC[P+](c1ccccc1)(c1ccccc1)c1ccccc1)C2=O.[Br-]` yielded a T/C in the data set on P388 [2] (dose 3.13 mg/kg) of 140%.

Molecule `Cc1ccc2c(c1)C(=O)N(CC[P+](c1ccccc1)(c1ccccc1)c1ccccc1)C2=O.[Br-]` had a T/C with P388 [1] of 139%.

On to `O.O=C1c2ccc([N+](=O)[O-])cc2C(=O)N1CC[P+](c1ccccc1)(c1ccccc1)c1ccccc1.[Br-]`, for which, in the data set on P388 [7], the T/C is listed as 107%.

Turning to `O=C1C=CC(=O)N1CC[P+](c1ccccc1)(c1ccccc1)c1ccccc1.[Br-]`, the T/C with P388 [7] was found to be 120%.

With `O.O=C1C2CC=CCC2C(=O)N1CC[P+](c1ccccc1)(c1ccccc1)c1ccccc1.[Br-]` (stereo unspecified), the T/C in the data set on P388 [7] was determined as 115%.

Consider `O.O=C1c2ccccc2C(=O)N1CC[P+](c1ccccc1)(c1ccccc1)c1ccccc1.[Cl-]`, for which, in the data set with P388 [1], the T/C stood at 133%.

Molecule `Br.O.[Br-].c1ccc([P+](CCN2Cc3ccccc3C2)(c2ccccc2)c2ccccc2)cc1` registered a T/C in the data set with P388 [1] of 118%.

Regarding `COCC[P+](c1ccccc1)(c1ccccc1)c1ccccc1.[Br-]`, the T/C in the data set with P388 [3] stood at 123%.

As for `O.O=c1c2cc3c(=O)n(CC[P+](c4ccccc4)(c4ccccc4)c4ccccc4)c(=O)c3cc2c(=O)n1CC[P+](c1ccccc1)(c1ccccc1)c1ccccc1.[Br-].[Br-]`, in the data set with P388 [7], the T/C amounted to 18%. For the same molecule, the Activity result in the data set on Mus musculus is “Toxic”.

In the data set with P388 [7], `O=C1c2ccccc2C(=O)N1CCP(=O)(c1ccccc1)c1ccccc1` registered a T/C of 106%.

Values taken from ChEMBL document CHEMBL3244315, “Synthesis and antitumor properties of some isoindolylalkylphosphonium salts” (J Med Chem, 1978).
